TRPC4 PAM: allosteric potentiators of mouse TRPC4 channel. 0.42% of 310,000 active. HEK293 TRPC4beta/mu-opioid, DAMGO EC20, Fluo-4 Ca2+ flux; stronger effect = higher value. AID 2227. B-score at 10 µM;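 active means B-score of calcium response area above 5 SD of library B-scores, with initial fluorescence ratio within 5 SD of library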
TRPC6 inh: inhibitors of mouse TRPC6 channel; HEK293-TRPC6, membrane potential dye, ACh-evoked depolarization; stronger effect = lower value; B-score at 10 µM; 1.1% of 310,000 active;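 active means B-score under library mean minus 3 SD, initial fluorescence not abnormally high, positive integrated signal ratio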;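 further: B-score derived from integrated fluorescence ratio over the kinetic read; more negative B-score means stronger inhibition of depolarization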
Target sequence (Q61143 whole entry, looked up): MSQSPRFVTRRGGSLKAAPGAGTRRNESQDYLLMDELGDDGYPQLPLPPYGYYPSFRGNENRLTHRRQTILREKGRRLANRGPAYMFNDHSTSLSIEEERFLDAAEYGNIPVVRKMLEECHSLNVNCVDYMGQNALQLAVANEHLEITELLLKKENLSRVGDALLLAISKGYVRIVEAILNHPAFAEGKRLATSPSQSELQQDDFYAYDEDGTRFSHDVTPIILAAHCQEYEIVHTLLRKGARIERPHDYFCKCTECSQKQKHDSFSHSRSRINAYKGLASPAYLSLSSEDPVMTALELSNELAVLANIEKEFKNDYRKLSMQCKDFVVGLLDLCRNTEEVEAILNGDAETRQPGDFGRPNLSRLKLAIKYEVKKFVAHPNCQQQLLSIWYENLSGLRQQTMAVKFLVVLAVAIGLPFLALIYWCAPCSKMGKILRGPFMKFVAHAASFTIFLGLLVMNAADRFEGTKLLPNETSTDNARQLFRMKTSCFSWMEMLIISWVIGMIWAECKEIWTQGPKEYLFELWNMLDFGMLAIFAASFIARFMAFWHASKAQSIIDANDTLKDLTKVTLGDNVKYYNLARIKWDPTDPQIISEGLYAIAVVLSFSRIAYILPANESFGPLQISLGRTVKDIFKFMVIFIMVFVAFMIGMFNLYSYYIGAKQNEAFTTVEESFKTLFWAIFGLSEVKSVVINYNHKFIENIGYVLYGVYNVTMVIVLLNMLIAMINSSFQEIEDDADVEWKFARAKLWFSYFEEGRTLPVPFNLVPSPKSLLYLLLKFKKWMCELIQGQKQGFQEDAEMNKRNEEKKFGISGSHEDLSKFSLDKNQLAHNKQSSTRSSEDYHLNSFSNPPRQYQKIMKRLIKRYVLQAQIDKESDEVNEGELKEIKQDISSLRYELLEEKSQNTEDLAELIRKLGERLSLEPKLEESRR
TRPC4 act: activators of mouse TRPC4 channel; AID 2237; 0.49% of 310,000 active; B-score at 10 µM; HEK293 TRPC4beta/mu-opioid, Fluo4 calcium fluorescence; stronger effect = higher value;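 active means B-score above 5 SD of library B-scores, and initial fluorescence ratio not above library mean plus 5 SD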;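 further: positive B-score marks a calcium rise read as TRPC4 activation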
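Assay system – TRPC4beta and mu-opioid receptor HEK293 stable cells · Measured by – Fluo4 fluorescence, kinetic · Schedule – dye loading 45 min room temperature, 110 s kinetic read · Read-out – B-scored integrated calcium fluorescence ratio · Controls – buffer and maximal DAMGO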
TRPC4 inh: inhibitors of mouse TRPC4 channel. HEK293 TRPC4beta/mu-opioid, DAMGO-evoked Fluo4 calcium flux; stronger effect = lower value. B-score at 10 µM. 0.39% of 300,000 active. AID 2247;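 active means B-score over 3 SD under the library average, no early fluorescence shift, positive overall ratio signal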
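material = TRPC4beta/mu-opioid receptor HEK293 cell line | probe or stimulus = sequential submaximal and maximal DAMGO stimulation | compound dosing = one concentration per compound | measured by = Fluo4 Ca2+ flux fluorescence | evaluation = integrated fluorescence ratio relative to baseline, converted to per-well B score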
TRPC6 activator: mouse TRPC6 channel activation; 0.13% of 310,000 active; B-score at 10 µM; HEK293-TRPC6 membrane potential dye fluorescence; stronger effect = higher value; AID 2550; Q61143;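 active means B-score of the integrated fluorescence ratio above library mean plus 3 SD, and starting fluorescence ratio within library mean plus 5 SD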;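 further: higher score means more depolarization so channel activation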
TRPC4 spec 2: second selectivity test of TRPC6 inhibitors: effect on mouse TRPC4; inhibition, % at 10 µM; shares compounds with TRPC6 inh; AID 2776; HEK293 TRPC4/MOR, membrane potential dye fluorescence; channel activated by saturating DAMGO dose; 42% of 920 active;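 active means compounds whose fluorescence signal differed from control wells by over 3 SD, either direction, in both duplicate plates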
TRPC4 spec: selectivity of TRPC6 inhibitors: effect on mouse TRPC4; shares compounds with TRPC6 inh; HEK293 TRPC4/mu-opioid, membrane potential fluorescence; activity change, negative = inhibition, % at 10 µM; 61% of 920 active;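 active means rise or fall in signal beyond 3 SD of buffer-only wells in both replicate plates, either sign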;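 further: integrated kinetic ratio of fluorescence range over baseline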
HEK293 MPD ctr 2-1: second counter-screen for TRPC6 inhibitors: parental HEK293 cells; parental HEK293 membrane potential dye fluorescence; maximal acetylcholine challenge after compound addition; signal change vs control, % at 10 µM; AID 2779; shares compounds with TRPC6 inh; 31% of 920 active;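 active means membrane potential signal moving either way by over 3 SD of the maximum-effect control, in both duplicate plates, meaning non-specific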
HEK293 MPD ctr-1: parental HEK293 nonspecific activity of TRPC6 inhibitors; membrane potential signal change, % at 10 µM; shares compounds with TRPC6 inh; 60% of 920 active; parental HEK293 membrane potential dye fluorescence;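 active means membrane potential signal shifting up or down by more than 3 SD of buffer-only wells, on both duplicate plates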
HEK293 MPD ctr-2: counter-screen for TRPC6 modulators: effect in parental HEK293 cells; shares compounds with TRPC6 inh; membrane potential dye fluorescence; membrane potential signal change, % at 10 µM; 51% of 2,400 active; AID 488924;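 active means membrane potential signal moves up or down beyond 5 SD from buffer-only wells, on both duplicate plates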
HEK293 MPD ctr 2-2: second check of TRPC6 modulator effects in parental HEK293 cells; inhibition, % at 10 µM; 14% of 2,400 active; membrane potential dye fluorescence; after compound, maximal acetylcholine stimulation; shares compounds with TRPC6 inh;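 active means membrane potential signal drops by more than 5 SD from the mean control signal, in both duplicate plates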
TRPC4/MOR mod: mouse TRPC4 off-target activity of TRPC6 modulators; shares compounds with TRPC6 inh; HEK293 TRPC4/mu-opioid, membrane potential fluorescence; percent change from control (negative = decrease, positive = increase), % at 10 µM; 69% of 2,400 active; AID 488927;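 active means membrane potential signal moved up or down beyond 5 SD of buffer control wells, in both duplicate plates, actives on both sides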
TRPC4 ctr inh 2: second check of whether TRPC6 modulators also affect mouse TRPC4; inhibition, % at 10 µM; shares compounds with TRPC6 inh; 55% of 2,400 active; HEK293 TRPC4/mu-opioid, membrane potential dye fluorescence; stimulated with maximal-effect DAMGO;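 active means drop in membrane potential signal beyond 5 SD of the control wells in both duplicate plates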;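 further: TRPC4 counter screen for TRPC6 hits run under conditions tuned for TRPC6 not TRPC4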
TRPC6 inh conf: confirmation of mouse TRPC6 inhibitors | 43% of 3,300 active | inhibition, % at 10 µM | shares compounds with TRPC6 inh | HEK293-TRPC6, membrane potential dye, ACh-evoked depolarization;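 active means fluorescence ratio falls more than 5 SD below the full-stimulation control mean, in both duplicate runs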;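 further: integrated fluorescence ratio of peak minus minimum over baseline after agonist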
TRPC6 act conf: mouse TRPC6 activator confirmation. shares compounds with TRPC6 inh. HEK293-TRPC6 membrane potential dye fluorescence, FDSS. activation, % at 10 µM. 11% of 2,800 active. AID 488961;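 active means ratio signal rise beyond 5 SD above unstimulated control wells' mean, seen in both duplicate runs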
Each line names hits and unclear results; the compound was inactive in the other large screens (follow-up assays come after a bar, where shown). Only some compounds are listed: those with a hit (about 2.3% of all), similar ones and a draw of the others.

Cc1sc2nc(CN3CCCCC3)nc(Nc3ccc4c(c3)OCCO4)c2c1C	TRPC6 inh -5 | HEK293 MPD ctr-2 inactive | HEK293 MPD ctr 2-2 inactive | TRPC4/MOR mod inactive | TRPC4 ctr inh 2 inactive | TRPC6 inh conf 44%
O=C(COC(=O)c1cc(Br)ccc1O)Nc1cccnc1Cl	none
COc1ccc(CNC(=O)CN(C(=O)CCC(=O)Nc2ccccn2)c2ccc3c(c2)OCO3)cc1	none
O=C(CSc1ncc(-c2ccccc2)n1CC1CCCO1)N1CCCCC1 (stereo unspecified)	TRPC6 inh -6 | HEK293 MPD ctr-2 100% | HEK293 MPD ctr 2-2 inactive | TRPC4/MOR mod 13% | TRPC4 ctr inh 2 inactive | TRPC6 inh conf inactive
COC(=O)c1c(NC(=O)C(C)(C)C)sc2c1CCN(Cc1ccccc1)C2	none
Cc1ccc2sc(N3CCN(C(=O)C4=COCCO4)CC3)nc2c1C	TRPC6 inh -5.4 | HEK293 MPD ctr-2 inactive | HEK293 MPD ctr 2-2 inactive | TRPC4/MOR mod 17% | TRPC4 ctr inh 2 inactive | TRPC6 inh conf 68%
C#CC[N+](C)(C)CCCCCCCCCCCC	TRPC6 inh -5.1 | HEK293 MPD ctr-2 inactive | HEK293 MPD ctr 2-2 inactive | TRPC4/MOR mod 19% | TRPC4 ctr inh 2 45% | TRPC6 inh conf 60%
COCCNc1oc(/C=C/c2ccccc2)nc1C#N	none
CCOc1cc2c(cc1OC)C(NC(=O)c1ccco1)CC2=O (stereo unspecified)	none
COc1cc(/C=N/NC(=O)Cn2nc([N+](=O)[O-])cc2C)cc(Br)c1OCc1ccccc1	TRPC6 inh -5.1 | HEK293 MPD ctr-2 inactive | HEK293 MPD ctr 2-2 inactive | TRPC4/MOR mod inactive | TRPC4 ctr inh 2 inactive | TRPC6 inh conf inactive | TRPC6 act conf inactive
Cc1ccc(Nc2nc(N3CCOCC3)c3ccccc3n2)cc1	TRPC6 inh -5.3 | HEK293 MPD ctr-2 inactive | HEK293 MPD ctr 2-2 inactive | TRPC4/MOR mod -22% | TRPC4 ctr inh 2 55% | TRPC6 inh conf inactive | TRPC6 act conf inactive
O=C(c1ccco1)N1CCCC(c2nc3c(nnn3Cc3cccc(Cl)c3)c(=O)[nH]2)C1 (stereo unspecified)	TRPC6 inh -5.2 | HEK293 MPD ctr-2 inactive | HEK293 MPD ctr 2-2 inactive | TRPC4/MOR mod 17% | TRPC4 ctr inh 2 inactive | TRPC6 inh conf 50% | TRPC6 act conf inactive
COCc1ccc(C(=O)N2CCCC(Nc3ccc4c(c3)OCCO4)C2)o1 (stereo unspecified)	none
CCCc1ccc2oc(C(=O)N3CCNC(=O)C3CC(=O)OC)c(C)c2c1 (stereo unspecified)	none
Cc1cccn2c(=O)c3cc(C(=O)NCC4CCCO4)c(=N)n(CC4CCCO4)c3nc12 (stereo unspecified)	none
O=C(/C(N=Nc1cccc([N+](=O)[O-])c1)=C(/O)c1ccc(Br)cc1)C(F)(F)F	TRPC6 inh -8.21 | TRPC4 spec 2 75.0% | TRPC4 spec 8.5% | HEK293 MPD ctr 2-1 inactive | HEK293 MPD ctr-1 5.2% | TRPC6 inh conf 80.5% | TRPC6 act conf inactive
O=C(O)c1cc(-c2ccc(Cl)c(Cl)c2)n(-c2ccc(F)cc2)n1	none
CC(C)(C)C1CCC(=O)N(CCSc2ccccc2)CC1 (stereo unspecified)	TRPC6 inh -5.2 | HEK293 MPD ctr-2 190% | HEK293 MPD ctr 2-2 inactive | TRPC4/MOR mod 44% | TRPC4 ctr inh 2 inactive | TRPC6 inh conf inactive
COc1ccc(/C(C)=N/NC2=NCCN2)cc1Cl	none
Cc1csc(SCC(=O)NC2CCC(C)CC2)n1 (stereo unspecified)	none
Cc1ccc(S(=O)(=O)Nc2nc3ccc(S(C)(=O)=O)cc3s2)cc1	none
Cc1sc(NC(=O)c2ccco2)c(C(c2cccnc2)N2CCN(c3ccc(F)cc3)CC2)c1C (stereo unspecified)	none
Cc1cc(NCc2ccccn2)nc2ccccc12	TRPC6 inh -8.9 | TRPC4 spec 2 49% | TRPC4 spec -20% | HEK293 MPD ctr 2-1 inactive | HEK293 MPD ctr-1 -292% | TRPC6 inh conf 95% | TRPC6 act conf inactive
CC(=O)N1CCc2ccc(S(=O)(=O)N3CCN(C)CC3)cc21	TRPC6 inh -5.1 | HEK293 MPD ctr-2 123% | HEK293 MPD ctr 2-2 inactive | TRPC4/MOR mod 40% | TRPC4 ctr inh 2 inactive | TRPC6 inh conf inactive
CN(C(=O)c1ccc(OC2CCN(CCc3ccccc3)CC2)cc1)C1CCOCC1	none
CC1=C(C(=O)OC(C)C)C(c2cccc(F)c2)N2C(=O)C(C)SC2=N1 (stereo unspecified)	TRPC6 inh -6 | HEK293 MPD ctr-2 inactive | HEK293 MPD ctr 2-2 inactive | TRPC4/MOR mod 13% | TRPC4 ctr inh 2 inactive | TRPC6 inh conf inactive | TRPC6 act conf inactive
CN(C)C(CNC(=O)c1cccc(NS(=O)(=O)c2ccc(Br)cc2)c1)c1ccco1 (stereo unspecified)	TRPC6 inh -5.7 | HEK293 MPD ctr-2 inactive | HEK293 MPD ctr 2-2 inactive | TRPC4/MOR mod 9.5% | TRPC4 ctr inh 2 inactive | TRPC6 inh conf inactive | TRPC6 act conf inactive
N/C(=N\OC(=O)c1ccccc1)c1ccn[nH]1	none
Cc1ccc(C)c(N2CCN(C(=O)CCCOc3cc(=O)n(C)c4ccccc34)CC2)c1	TRPC6 inh -6.2 | HEK293 MPD ctr-2 139% | HEK293 MPD ctr 2-2 inactive | TRPC4/MOR mod 30% | TRPC4 ctr inh 2 inactive | TRPC6 inh conf 55%
CC(=O)c1cccc(NC(=O)CCC(=O)Oc2ccc(C)cc2)c1	none
